Published values gathered from unrelated publications.
Lines come from different studies, so protocols differ.
Observed: cell growth or viability

SMILES | cell line | method | time | endpoint | value
CC1(C)CCC(CN2CCN(c3ccc(C(=O)NS(=O)(=O)c4ccc(NCC5CCOCC5)c([N+](=O)[O-])c4)c(Oc4cnc5[nH]ccc5c4)c3)CC2)=C(c2ccc(Cl)cc2)C1 | OCI-Ly10 | ATP luminescence | 48 h | IC50 | 0.019 µM
C=CC(=O)NC1CCN(c2ncc3ncnc(Nc4ccc(Oc5ccc6c(c5)ncn6C)c(C)c4)c3n2)CC1 | Daoy |  |  | EC50 | 0.0744 µM
CO[C@]12C[C@@H](COC(=O)c3cncc(Br)c3)CN(C)[C@@H]1Cc1cn(C)c3cccc2c13 | SUNE1 | MTT | 48 h | IC50 | 12.2 µM
O=C(NO)c1ccc(CNc2nc3cccc(-c4ccc5c(c4)OCO5)n3n2)cc1 | KM12 | SRB |  | GI50 | 0.56 µM
CC(C)c1ccccc1[C@@H]1CCCN1C1CC2(CCN(c3ccc(C(=O)NS(=O)(=O)c4ccc(NC[C@H]5CC[C@](C)(O)CC5)c([N+](=O)[O-])c4)c(Oc4cnc5[nH]ccc5c4)c3)CC2)C1 | OCI-Ly10 | ATP luminescence | 48 h | IC50 | 0.0026 µM
COc1cc2nc(N3CCN(C(=O)c4ccco4)CC3)nc(N)c2cc1OC | SUNE1 | MTT | 48 h | IC50 | 27.4 µM
Cc1c(C(=O)O)ccc2c3n(nc12)[C@@H]1[C@H](C3)N(CC2CC2)[C@@]2(C(=O)Nc3cc(Cl)ccc32)[C@H]1c1cccc(Cl)c1F | UACC-812 | resazurin |  | GI50 | 0.027 µM
O=C(Nc1cnn2ccc(N3CCC[C@@H]3c3cc(F)ccc3F)nc12)N1CC[C@H](O)C1 | KM12 | ATP luminescence | 72 h | IC50 | 0.01 µM
